“Also recorded” adds a separate entry of the source. No end group written: not given here.

The test system of data set [1] is recombinant or affinity purified human VAP-1. The data set is described as follows: Surface plasmon resonance. Format: binding.
Data set [2] has as its system site of inflammation (VAP-1). Description: PET imaging, rats with turpentine-induced sterile inflammation. Format: in vivo, rat (Sprague-Dawley). Put shortly:
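Sprague-Dawley rats received turpentine oil s.c. in the upper neck, and 24 h later 68Ga-labelled DOTA test peptide i.v. (18.4 ± 3.1 MBq). A 60 min list-mode PET scan was reconstructed by OSEM3D, with blood sampled during imaging. ROIs covered inflammation, muscle, organs and bladder. SUV was ROI concentration divided by injected activity per body weight, corrected for tail residue. Excised organs were then gamma-counted as SUV; three animals.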

Data set [3] has as its system VAP-1 (wild type mice bearing melanoma xenografts). It is filed as in vivo, mouse. Put shortly:
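Wild-type mice received B16 melanoma cells in the neck area and were used 11 days later. 68Ga-DOTA-peptide was injected i.v., then dynamic PET ran 60 min (OSEM2D reconstruction). SUV is ROI radioactivity concentration divided by injected activity per body weight, corrected for tail residue. A separate group got 500-fold molar excess of unlabeled peptide co-injected. Blood, urine and organs were then excised, weighed and gamma-counted.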

In data set [4] the test system is VAP-1 negative knockout mice bearing melanoma xenografts. Format: in vivo, mouse. The settings on record: KO 60 min; i.v.; ex vivo; mean ± SD, n = 2. Put shortly:
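VAP-1 knockout mice received B16 melanoma cells in the neck area and were used 11 days later. 68Ga-DOTA-Siglec-9 peptide was given i.v. (7.8 ± 2.3 MBq, as stated for tumor-bearing mice). Blood, urine and organs were excised, weighed and gamma-counted. Uptake is given as SUV: tissue radioactivity concentration divided by injected radioactivity per body weight.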

Data set [5] relates to human VAP-1 (KOTG mice). Format: in vivo, human (transgene in mouse). Put shortly: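 Ear inflammation was induced with 4 drops of 5% (w/v) DNCB in acetone on the right ear, one day before imaging. Mice were VAP-1 KO, or KOTG (mouse VAP-1-deficient, with human VAP-1 on endothelium under the Tie-1 promoter). 68Ga-DOTA-peptide was given i.v. (KO 7.4 ± 1.8, KOTG 7.5 ± 3.0 MBq). Dynamic PET ran 30 min (OSEM2D), read as SUV, and was checked by ex vivo gamma counting of excised tissues.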

Data set [6] deals with VAP-1 in melanoma tumor. Description: Digital autoradiography of tumor cryosections. Format: in vivo, mouse. As to conditions: i.v. 3.0 ± 0.4 MBq, 15 min. Put shortly:
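B16 melanoma cells were inoculated abdominally, and mice were used 11 days later. Mice received 68Ga-labelled DOTA test peptide i.v. (3.0 ± 0.4 MBq) and were killed after 15 min. Tumour cryosections went to digital autoradiography as PSL/mm2. ROIs covered VAP-1-positive and VAP-1-negative areas, set by anti-mouse VAP-1 staining of adjacent sections. Background was subtracted and values normalised to muscle; four mice, mean ± SD.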

Data set [7] has as its target Vascular Adhesion Protein-1 (VAP-1), human, recombinant (human) (UniProt Q16853). Description: SPR.
Sequence of UniProt Q16853 (Q16853 whole entry): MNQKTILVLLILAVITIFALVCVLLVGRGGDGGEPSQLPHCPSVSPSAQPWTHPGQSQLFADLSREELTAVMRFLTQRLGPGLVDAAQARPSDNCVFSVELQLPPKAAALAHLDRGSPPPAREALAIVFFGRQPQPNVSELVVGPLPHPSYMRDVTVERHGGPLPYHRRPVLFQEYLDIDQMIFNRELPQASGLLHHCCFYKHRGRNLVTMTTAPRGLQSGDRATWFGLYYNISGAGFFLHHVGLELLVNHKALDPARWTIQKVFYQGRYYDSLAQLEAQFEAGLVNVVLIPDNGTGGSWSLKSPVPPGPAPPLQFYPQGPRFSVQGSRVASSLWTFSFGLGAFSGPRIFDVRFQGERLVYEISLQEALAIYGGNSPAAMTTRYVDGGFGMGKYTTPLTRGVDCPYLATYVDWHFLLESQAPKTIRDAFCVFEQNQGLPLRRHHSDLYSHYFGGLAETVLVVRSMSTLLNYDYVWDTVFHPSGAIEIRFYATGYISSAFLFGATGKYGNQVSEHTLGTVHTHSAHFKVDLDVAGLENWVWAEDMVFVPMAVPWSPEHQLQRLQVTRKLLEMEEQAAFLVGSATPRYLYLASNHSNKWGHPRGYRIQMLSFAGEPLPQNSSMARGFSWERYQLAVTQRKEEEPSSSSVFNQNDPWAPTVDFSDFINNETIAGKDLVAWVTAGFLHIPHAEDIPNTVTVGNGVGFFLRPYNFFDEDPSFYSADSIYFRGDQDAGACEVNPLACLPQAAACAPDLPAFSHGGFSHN
Data set [8] concerns Siglec-9 expression on granulocytes. Description: Induction of Siglec-9 expression on granulocytes. Format: cell-based, human. As to conditions: FMLP 0.5 and 5 μg/mL, FACS, MFI, n = 4; for Siglec-9 up-regulation on granulocytes, 2 h: TNF-α 10 and 200 U/mL, LPS 10 and 100 ng/mL. Put shortly: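 Leukocytes from four healthy volunteers were prepared by red-cell lysis of whole blood. Treatments were FMLP (0.5 or 5 μg/mL, 5 min or 2 h), TNF-α (10 or 200 U/mL, 2 h) or LPS (10 or 100 ng/mL, 2 h); untreated cells were controls. Cells were stained with anti-Siglec-9 mAb (3G6 as control), then Alexa546 anti-mouse IgG. Granulocytes were gated by FITC-anti-CD66b and read by flow cytometry as MFI minus control-antibody MFI, mean ± SEM.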

Data set [9] deals with human granulocyte binding to inflamed synovial vessels. Description: Granulocyte binding to vessels in inflamed synovia. Format: cell-based. As to conditions: TNF-α 200 U/mL, 2 h; granulocytes from three donors. Put shortly:
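Percoll-purified granulocytes from three donors were incubated 2 h with TNF-α (200 U/mL) or left untreated. They were then pre-treated 30 min with anti-Siglec-9 or control antibodies. Cells were bound to frozen sections of inflamed human synovium under rotation for 30 min, then glutaraldehyde-fixed. Vessel-bound cells were counted and expressed as % of control-mAb binding (100%), mean ± SEM.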

Data set [10] deals with VAP-1. As to conditions: tyrosine 471 of VAP-1 and Arg293 in Siglec-10; ref [6]; cited from earlier work.
For data set [11], the system named is mouse VAP-1. Description: Adhesion of CHO-Siglec-E cells to CHO cells transfected with mouse VAP-1. Format: cell-based. As to conditions: CHO-Siglec-E or mock; Supplemental Figure 1. The method in brief:
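CHO cells expressing mouse VAP-1, or mock CHO, were grown to confluence in 96-well plates and blocked with PBS/1% BSA. CFSE-labelled CHO-Siglec-E cells (2 × 10^5) were added for 30 min at 37°C. After nine washes, adherence was read by fluorometer, and the wells were imaged by microscope.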

Where [12] appears, read: WT 60 min, i.v., ex vivo, mean ± SD, n = 3.

Consider CARLSLSWRGLTLCPS [wild type peptide], for which, in data set [1] (Biacore X, CM5 chip, immobilized VAP-1, wild type peptide at 0-400 μM), the “binding to recombinant VAP-1 (SPR)” value was “bound to recombinant VAP-1”.
Turning to CARLSLSWRGLTLCPSK [^68Ga-DOTA-peptide], in [2] (i.v. 18.4 ± 3.1 MBq, 5-10 min, 24 h after turpentine, rat), the “accumulation at sites of inflammation vs muscle (PET)” value was “quickly and preferentially accumulated at the sites of inflammation (5-10 min) in comparison to the muscle; also recorded: clearly seen at the site of inflammation (I) but not in the surrounding muscle”. In addition, in [2] (i.v., PET), the elimination route entry is “eliminated rapidly via kidneys to the urinary bladder”. In data set [3] (setting [12]), the “uptake in kidney (SUV), WT” value is 5.10 ± 0.86 standardized uptake values; the “uptake in liver (SUV), WT” value is given as 1.82 ± 0.25 standardized uptake values; the “uptake in lung (SUV), WT” value is 0.69 ± 0.21 standardized uptake values; the “uptake in muscle (SUV), WT” value is 0.21 ± 0.07 standardized uptake values. In data set [3] (setting [12]), the “uptake in small intestine (SUV), WT” value is on record as 0.59 ± 0.16 standardized uptake values and the “uptake in tumour (SUV), WT” value is reported as 0.56 ± 0.12 standardized uptake values. In addition, in data set [3] (i.v. 7.8 ± 2.3 MBq, B16 melanoma, wild type mice), the “accumulation at tumor site (PET)” value was “accumulated at the tumor site”. In data set [4], the “uptake in blood (SUV), KO” value is on record as 0.25 ± 0.01 standardized uptake values; the “uptake in kidney (SUV), KO” value is recorded as 7.78 ± 1.47 standardized uptake values; the “uptake in liver (SUV), KO” value was 0.97 ± 0.07 standardized uptake values; the “uptake in muscle (SUV), KO” value was 0.04 ± 0.01 standardized uptake values. In data set [4], the “uptake in small intestine (SUV), KO” value is reported as 0.08 ± 0.01 standardized uptake values and the “uptake in tumour (SUV), KO” value is on record as 0.20 ± 0.02 standardized uptake values. In addition, the “detection of inflammation in the mouse (PET)” value in data set [5] (DNCB ear skin inflammation, Supplemental Figure 2) is recorded as “able to detect inflammation in the mouse”. Moreover, the “signals in many organs, KOTG vs KO mice” value in data set [5] (i.v. 7.5 ± 3.0 MBq (KOTG), 7.4 ± 1.8 MBq (KO), Supplemental Table 2) was “detects human VAP-1 in many organs realized as higher signals than in KO mice”. The “distribution of radioactivity within tumor” value in data set [6] was “radioactivity concentrated in the periphery of the tumor”.
Turning to “cyclic Siglec-9-like peptide without Arg284 (P1_noArg284) (from UniProt Q9Y336 283-297)”, in [7], the percent reduction of binding against the wild type peptide was 66%.
Same read-out and setting: the figure for “cyclic Siglec-9-like peptide without Arg290 (P1_noArg290) (from UniProt Q9Y336 283-297)” is 42%.
For “formyl-methyl-leucine-phenylalanine [FMLP]”, in data set [8], the “Siglec-9 up-regulation on granulocytes, 2 h” value (“Siglec-9 up-regulation … 2 h” for short) is “further up-regulation was seen after 2 h; also recorded: roughly two-fold after 2 h”. Further, in data set [8] (5 min), the “Siglec-9 up-regulation on granulocytes, 5 min” value was “slightly up-regulated Siglec-9 expression already after 5 min; also recorded: slight up-regulation was already seen after 5 min”.
With lipopolysaccharide [LPS], the “Siglec-9 up-regulation … 2 h” value in data set [8] is “significant up-regulation of Siglec-9 after 2 h”.
As for “mutated Siglec-9 peptide: mutated Siglec-9 peptide, in which both arginines were mutated to alanines (CAALSLSWAGLTLCPS; also: cyclic peptide, ring type not given here)”, the “binding to recombinant VAP-1 (SPR), double arginine mutant” value in data set [1] (both arginines mutated to alanines, data not shown) is “failed to bind recombinant VAP-1”.
On to tumor necrosis factor-α [TNF-α], for which the “granulocyte binding to inflamed synovial vasculature after TNF-α” value in data set [9] was “significantly increased granulocyte binding to synovial vasculature”. The “Siglec-9 up-regulation … 2 h” value in [8] is given as “significant up-regulation of Siglec-9 after 2 h”.

B1: Siglec-10: lymphocyte ligand for VAP-1 (protein, UniProt Q96LC7 17-697, looked up)
Sialic acid-binding Ig-like …: MDGRFWIRVQESVMVPEGLCISVPCSFSYPRQDWTGSTPAYGYWFKAVTETTKGAPVATNHQSREVEMSTRGRFQLTGDPAKGNCSLVIRDAQMQDESQYFFRVERGSYVRYNFMNDGFFLKVTALTQKPDVYIPETLEPGQPVTVICVFNWAFEECPPPSFSWTGAALSSQGTKPTTSHFSVLSFTPRPQDHNTDLTCHVDFSRKGVSAQRTVRLRVAYAPRDLVISISRDNTPALEPQPQGNVPYLEAQKGQFLRLLCAADSQPPATLSWVLQNRVLSSSHPWGPRPLGLELPGVKAGDSGRYTCRAENRLGSQQRALDLSVQYPPENLRVMVSQANRTVLENLGNGTSLPVLEGQSLCLVCVTHSSPPARLSWTQRGQVLSPSQPSDPGVLELPRVQVEHEGEFTCHARHPLGSQHVSLSLSVHYSPKLLGPSCSWEAEGLHCSCSSQASPAPSLRWWLGEELLEGNSSQDSFEVTPSSAGPWANSSLSLHGGLSSGLRLRCEAWNVHGAQSGSILQLPDKKGLISTAFSNGAFLGIGITALLFLCLALIIMKILPKRRTQTETPRPRFSRHSTILDYINVVPTAGPLAQKRNQKATPNSPRTPLPPGAPSPESKKNQKKQYQLPSFPEPKSSTQAPESQESQEELHYATLNFPGVRPRPEARMPKGTQADYAEVKFQ
Take B1: the “dependence of Siglec-10/VAP-1 interaction on enzymatic activity” value in data set [10] is recorded as “completely dependent on the enzymatic activity of VAP-1”.

B2: Siglec-E: mouse molecule corresponding to human Siglec-9, expressed on CHO cells (protein)
chain: QNPQEVFTLNVERKVVVQEGLCVLVPCNFSYLKKRLTDWTDSDPVHGFWYREGTDRRKDSIVATNNPIRKAVKETRNRFFLLGDPWRNDCSLNIREIRKKDAGLYFFRLERGKTKYNYMWDKMTLVVTALTNTPQILLPETLEAGHPSNLTCSVPWDCGWTAPPIFSWTGTSVSFLSTNTTGSSVLTITPQPQDHGTNLTCQVTLPGTNVSTRMTIRLNVSYAPKNLTVTIYQGADSVSTILKNGSSLPISEGQSLRLICSTDSYPPANLSWSWDNLTLCPSKLSKPGLLELFPVHLKHGGVYTCQAQHALGSQHISLSLSPQSSATLSEMMMGTFVGSGVTALLFLSVCILLLAVRSYRRKPARPAVVAPHPDALKVSVSQNPLVESQADDSSEPLPSILEAAPSSTEEEIHYATLSFHEMKPMNLWGQQDTTTEYSEIKFPQRTAWP
For B2, the “adhesion of Siglec-E cells to mouse VAP-1 cells” value in data set [11] is on record as “no VAP-1-Siglec-E mediated adhesion was detected”.

Values taken from PMC3833035 (Blood, 2011).
